Data reported in ChEMBL document CHEMBL4346672, “Antimicrobial and KPC/AmpC inhibitory activity of functionalized benzosiloxaboroles” (Eur J Med Chem, 2019).
Values after ≈ are worked out from the molar mass of the structure shown. Active and inactive are the calls of the source. The rule behind the calls is not given here.

How the values were obtained:
[1] = system: Pseudomonas aeruginosa; experiment: Antibacterial activity against Pseudomonas aeruginosa ATCC 27853 measured after 18 hrs by CLSI broth dilution method; format: functional; conditions: ATCC 27853, 18 h
Outline: (§1)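 Broth MIC in Mueller-Hinton II broth following CLSI, compounds dissolved in DMSO. Strains subcultured twice on tryptic soy agar before testing. Growth read after 35 °C, 18 h.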

[2] = system: Serratia marcescens; experiment: Antibacterial activity against Serratia marcescens ATCC 13880 measured after 18 hrs by CLSI broth dilution method; format: functional; conditions: ATCC 13880, 18 h; outline: as §1
[3] = system: Staphylococcus aureus; experiment: Antibacterial activity against Staphylococcus aureus ATCC 6538P measured after 18 hrs by CLSI broth dilution method; format: functional; outline: as §1
[4] = system: Staphylococcus epidermidis; experiment: Antibacterial activity against Staphylococcus epidermidis ATCC 12228 measured after 18 hrs by CLSI broth dilution method; format: functional; conditions: ATCC 12228, 18 h; outline: as §1
[5] = system: Enterococcus faecalis; experiment: Antibacterial activity against Enterococcus faecalis ATCC 29212 measured after 18 hrs by CLSI broth dilution method; format: functional; conditions: ATCC 29212, 18 h; outline: as §1
[6] = system: Enterococcus faecium; experiment: Antibacterial activity against Enterococcus faecium ATCC 6057 measured after 18 hrs by CLSI broth dilution method; format: functional; conditions: ATCC 6057, 18 h; outline: as §1
[7] = system: Staphylococcus aureus; experiment: Bactericidal activity against Staphylococcus aureus ATCC 6538P measured after 18 hrs by CLSI broth dilution method; format: functional
Outline: (§2)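 Strains stored at -80 °C and subcultured twice on tryptic soy agar before testing. Compounds dissolved in DMSO. […] MBC then determined per CLSI recommendations.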

[8] = system: Staphylococcus epidermidis; experiment: Bactericidal activity against Staphylococcus epidermidis ATCC 12228 measured after 18 hrs by CLSI broth dilution method; format: functional; conditions: ATCC 12228, 18 h; outline: as §2
[9] = system: Enterococcus faecalis; experiment: Bactericidal activity against Enterococcus faecalis ATCC 29212 measured after 18 hrs by CLSI broth dilution method; format: functional; conditions: ATCC 29212, 18 h; outline: as §2
[10] = system: Enterococcus faecium; experiment: Bactericidal activity against Enterococcus faecium ATCC 6057 measured after 18 hrs by CLSI broth dilution method; format: functional; conditions: ATCC 6057, 18 h; outline: as §2
[11] = system: Escherichia coli; experiment: Antibacterial activity against Escherichia coli ATCC 25922 measured after 18 hrs by CLSI broth dilution method; format: functional; conditions: ATCC 25922, 18 h; outline: as §1
[12] = system: Klebsiella pneumoniae; experiment: Antibacterial activity against Klebsiella pneumoniae ATCC 13883 measured after 18 hrs by CLSI broth dilution method; format: functional; conditions: ATCC 13883, 18 h; outline: as §1
[13] = system: Proteus mirabilis; experiment: Antibacterial activity against Proteus mirabilis ATCC 12453 measured after 18 hrs by CLSI broth dilution method; format: functional; conditions: ATCC 12453, 18 h; outline: as §1
[14] = system: Enterobacter cloacae; experiment: Antibacterial activity against Enterobacter cloacae DSM 6234 measured after 18 hrs by CLSI broth dilution method; format: functional; conditions: DSM 6234, 18 h; outline: as §1
[15] = system: Bordetella bronchiseptica; experiment: Antibacterial activity against Bordetella bronchiseptica ATCC 4617 measured after 18 hrs by CLSI broth dilution method; format: functional; conditions: ATCC 4617, 18 h; outline: as §1
[16] = system: Acinetobacter baumannii; experiment: Antibacterial activity against Acinetobacter baumannii ATCC 19606 measured after 18 hrs by CLSI broth dilution method; format: functional; conditions: ATCC 19606, 18 h; outline: as §1
[17] = system: Stenotrophomonas maltophilia; experiment: Antibacterial activity against Stenotrophomonas maltophilia ATCC 13637 measured after 18 hrs by CLSI broth dilution method; format: functional; conditions: ATCC 13637, 18 h; outline: as §1
[18] = system: Burkholderia cepacia; experiment: Antibacterial activity against Burkholderia cepacia ATCC 25416 measured after 18 hrs by CLSI broth dilution method; format: functional; conditions: ATCC 25416, 18 h; outline: as §1
[19] = system: Burkholderia cepacia; experiment: Bactericidal activity against Burkholderia cepacia ATCC 25416 measured after 18 hrs by CLSI broth dilution method; format: functional; conditions: ATCC 25416, 18 h; outline: as §2
[20] = system: Bordetella bronchiseptica; experiment: Bactericidal activity against Bordetella bronchiseptica ATCC 4617 measured after 18 hrs by CLSI broth dilution method; format: functional; conditions: ATCC 4617, 18 h; outline: as §2
[21] = system: Escherichia coli; experiment: Antibacterial activity against Escherichia coli ATCC 25922 assessed as diameter of zone inhibition measured after 18 hrs by CLSI disc diffusion method; format: functional
Outline: (§3)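 Disc diffusion on Mueller-Hinton II agar. Compounds dissolved in DMSO. Strains stored at -80 °C and subcultured twice on tryptic soy agar before testing. Inhibition zones read after 35 °C, 18 h.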

[22] = system: Proteus mirabilis; experiment: Antibacterial activity against Proteus mirabilis ATCC 12453 assessed as diameter of zone inhibition measured after 18 hrs by CLSI disc diffusion method; format: functional; outline: as §3
[23] = system: Enterobacter cloacae; experiment: Antibacterial activity against Enterobacter cloacae DSM 6234 assessed as diameter of zone inhibition measured after 18 hrs by CLSI disc diffusion method; format: functional; outline: as §3
[24] = system: Pseudomonas aeruginosa; experiment: Antibacterial activity against Pseudomonas aeruginosa ATCC 27853 assessed as diameter of zone inhibition measured after 18 hrs by CLSI disc diffusion method; format: functional, organism-based; outline: as §3
[25] = system: Acinetobacter baumannii; experiment: Antibacterial activity against Acinetobacter baumannii ATCC 19606 assessed as diameter of zone inhibition measured after 18 hrs by CLSI disc diffusion method; format: functional; outline: as §3
[26] = system: Stenotrophomonas maltophilia; experiment: Antibacterial activity against Stenotrophomonas maltophilia ATCC 13637 assessed as diameter of zone inhibition measured after 18 hrs by CLSI disc diffusion method; format: functional; outline: as §3
[27] = system: Burkholderia cepacia; experiment: Antibacterial activity against Burkholderia cepacia ATCC 25416 assessed as diameter of zone inhibition measured after 18 hrs by CLSI disc diffusion method; format: functional; outline: as §3
[28] = system: Bordetella bronchiseptica; experiment: Antibacterial activity against Bordetella bronchiseptica ATCC 4617 assessed as diameter of zone inhibition measured after 18 hrs by CLSI disc diffusion method; format: functional; outline: as §3
[29] = system: Escherichia coli; experiment: microbe, parasite or virus in culture; conditions: ATCC 25922, 18 h
[30] = system: Klebsiella pneumoniae; experiment: microbe, parasite or virus in culture; conditions: ATCC 13883, 18 h
[31] = system: Enterobacter cloacae; experiment: microbe, parasite or virus in culture; conditions: DSM 6234, 18 h
[32] = system: Acinetobacter baumannii; experiment: microbe, parasite or virus in culture; conditions: ATCC 19606, 18 h
[33] = system: Staphylococcus aureus; experiment: microbe, parasite or virus in culture; conditions: ATCC 6538P, 18 h, read-out: DIZ
[34] = system: Staphylococcus epidermidis; experiment: microbe, parasite or virus in culture; conditions: ATCC 12228, 18 h, read-out: DIZ
[35] = system: Bacillus subtilis; experiment: microbe, parasite or virus in culture; conditions: ATCC 6633, 18 h, read-out: DIZ
[36] = system: Candida albicans; experiment: Antifungal activity against Candida albicans ATCC 90028 assessed as decrease in fungal cell growth incubated for 24 hrs by E-test; format: functional; conditions: ATCC 90028, 24 h
Outline: (§4)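 Yeast strains were stored at -80 °C and subcultured twice on Sabouraud dextrose agar for 24–48 h at 30 °C before testing.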

[37] = system: Candida parapsilosis; experiment: Antifungal activity against Candida parapsilosis ATCC 22019 assessed as decrease in fungal cell growth incubated for 24 hrs by E-test; format: functional; conditions: Lodderomyces parapsilosis, ATCC 22019, 24 h
Outline: (§5)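 Yeasts were first subcultured on Sabouraud dextrose agar at 30 °C for 24–48 h. […] The MIC was recorded per Etest recommendations, which covers cases where macro-colonies persist inside the ellipse.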

[38] = system: Candida tropicalis; experiment: Antifungal activity against Candida tropicalis IBA 171 assessed as decrease in fungal cell growth incubated for 24 hrs by E-test; format: functional; conditions: IBA 171, 24 h; outline: as §5
[39] = system: Meyerozyma guilliermondii; experiment: Antifungal activity against Candida guilliermondii IBA 155 assessed as decrease in fungal cell growth incubated for 24 hrs by E-test; format: functional; conditions: IBA 155, 24 h; outline: as §5
[40] = system: Pichia kudriavzevii; experiment: Antifungal activity against Candida krusei ATCC 6258 assessed as decrease in fungal cell growth incubated for 24 hrs by E-test; format: functional; conditions: ATCC 6258, 24 h; outline: as §5
[41] = system: Saccharomyces cerevisiae; experiment: Antifungal activity against Saccharomyces cerevisiae ATCC 9763 assessed as decrease in fungal cell growth incubated for 24 hrs by E-test; format: functional; conditions: ATCC 9763, 24 h; outline: as §4
[42] = system: Candida albicans; experiment: Antifungal activity against Candida albicans ATCC 90028 assessed as diameter of zone inhibition at 0.025 mg incubated for 24 hrs by disc diffusion method; format: functional; conditions: ATCC 90028, 24 h, read-out: DIZ
Outline: (§6)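 Disc diffusion on Mueller-Hinton II agar with 2% glucose and 0.5 mg/L methylene blue. Compounds were dissolved in DMSO. Yeasts were subcultured on Sabouraud dextrose agar for 24–48 h at 30 °C before testing. Plates were incubated at 35 °C for 24 h.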

[43] = system: Candida parapsilosis; experiment: Antifungal activity against Candida parapsilosis ATCC 22019 assessed as diameter of zone inhibition at 0.025 mg incubated for 24 hrs by disc diffusion method; format: functional; conditions: Lodderomyces parapsilosis, ATCC 22019, 24 h; read-out: DIZ; outline: as §6
[44] = system: Candida tropicalis; experiment: Antifungal activity against Candida tropicalis IBA 171 assessed as diameter of zone inhibition at 0.025 mg incubated for 24 hrs by disc diffusion method; format: functional; conditions: IBA 171, 24 h, read-out: DIZ; outline: as §6
[45] = system: Meyerozyma guilliermondii; experiment: Antifungal activity against Candida guilliermondii IBA 155 assessed as diameter of zone inhibition at 0.025 mg incubated for 24 hrs by disc diffusion method; format: functional; conditions: IBA 155, 24 h, read-out: DIZ; outline: as §6
[46] = system: Pichia kudriavzevii; experiment: Antifungal activity against Candida krusei ATCC 6258 assessed as diameter of zone inhibition at 0.025 mg incubated for 24 hrs by disc diffusion method; format: functional; conditions: ATCC 6258, 24 h, read-out: DIZ; outline: as §6
[47] = system: Saccharomyces cerevisiae; experiment: Antifungal activity against Saccharomyces cerevisiae ATCC 9763 diameter of zone inhibition at 0.025 mg incubated for 24 hrs by disc diffusion method; format: functional; conditions: ATCC 9763, 24 h, read-out: DIZ; outline: as §6

Compound: O=C1CN(/N=C/c2ccc([N+](=O)[O-])o2)C(=O)N1 [NITROFURANTOIN]
- MIC [1]: > 128 µg/mL
- MIC [2]: 128 µg/mL (≈ 537 µM)
- MIC [3]: 8 µg/mL (≈ 33.6 µM)
- MIC [4]: 4 µg/mL (≈ 16.8 µM)
- MIC [5]: 8 µg/mL (≈ 33.6 µM)
- MIC [6]: 8 µg/mL (≈ 33.6 µM)
- MBC [7]: 16 µg/mL (≈ 67.2 µM)
- MBC [8]: 8 µg/mL (≈ 33.6 µM)
- MBC [9]: 128 µg/mL (≈ 537 µM)
- MBC [10]: > 128 µg/mL
- MIC [11]: 8 µg/mL (≈ 33.6 µM)
- MIC [12]: 32 µg/mL (≈ 134 µM)
- MIC [13]: 128 µg/mL (≈ 537 µM)
- MIC [14]: 32 µg/mL (≈ 134 µM)
- MIC [15]: 64 µg/mL (≈ 269 µM)
- MIC [16]: 64 µg/mL (≈ 269 µM)
- MIC [17]: 128 µg/mL (≈ 537 µM)
- MIC [18]: 32 µg/mL (≈ 134 µM)
- MBC [19]: 32 µg/mL (≈ 134 µM)
- MBC [20]: 128 µg/mL (≈ 537 µM)
- diameter of the inhibition zone (DIZ) [21]: 24 mm
- diameter of the inhibition zone (DIZ) [22]: 9 mm
- diameter of the inhibition zone (DIZ) [23]: 17 mm
- diameter of the inhibition zone (DIZ) [24]: inactive
- diameter of the inhibition zone (DIZ) [25]: 9 mm
- diameter of the inhibition zone (DIZ) [26]: inactive
- diameter of the inhibition zone (DIZ) [27]: 12 mm
- diameter of the inhibition zone (DIZ) [28]: inactive
- MBC [29]: 8 µg/mL (≈ 33.6 µM)
- MBC [30]: 32 µg/mL (≈ 134 µM)
- MBC [31]: 32 µg/mL (≈ 134 µM)
- MBC [32]: 128 µg/mL (≈ 537 µM)
- zone of inhibition at 300 µg/disc [33]: 24 mm
- zone of inhibition at 300 µg/disc [34]: 31 mm
- zone of inhibition at 300 µg/disc [35]: 30 mm

Compound: OC(Cn1cncn1)(Cn1cncn1)c1ccc(F)cc1F [FLUCONAZOLE]
- MIC [36]: 1 µg/mL (≈ 3.27 µM)
- MIC [37]: 2 µg/mL (≈ 6.53 µM)
- MIC [38]: 0.38 µg/mL (≈ 1.24 µM)
- MIC [39]: 0.75 µg/mL (≈ 2.45 µM)
- MIC [40]: 64 µg/mL (≈ 209 µM)
- MIC [41]: 16 µg/mL (≈ 52.2 µM)
- zone of inhibition at 25 µg/disc [42]: 43 mm
- zone of inhibition at 25 µg/disc [43]: 32 mm
- zone of inhibition at 25 µg/disc [44]: 39 mm
- zone of inhibition at 25 µg/disc [45]: 40 mm
- zone of inhibition at 25 µg/disc [46]: 16 mm
- zone of inhibition at 25 µg/disc [47]: 12 mm
